Test results taken from ChEMBL document CHEMBL1154373, “Laetirobin from the parasitic growth of Laetiporus sulphureus on Robinia pseudoacacia” (J Nat Prod, 2009).
The source made the active and inactive calls. The calls are words filed in the database; no cut-off is given here.

Columns and labels:
HCT-116 [1] = test: Cytostatic activity against human HCT116 cells; assay type: functional, cell-based
N2a [2] = test: Inhibition of mitosis in mouse Neuro2a cells assessed as chromatin compactness at 1 nM after 6 to 12 hrs by time-lapse microscopy; assay type: functional, cell-based
How it was run: (§1)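 Cells treated with 1 nM compound and followed by time-lapse microscopy imaging the compound's native fluorescence. Bleb formation and chromatin compaction scored at 6 h and 12 h after treatment.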

HCT-116 [3] = test: Inhibition of mitosis in human HCT116 cells assessed as chromatin compactness at 1 nM after 6 to 12 hrs by time-lapse microscopy; assay type: functional, cell-based; how it was run: as §1
HeLa [4] = test: Inhibition of mitosis in human HeLa cells assessed as membrane scarring between daughter cells at 1 nM by confocal microscopy; assay type: functional, cell-based
How it was run: (§2)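 Cells treated with 1 nM compound before entry into mitosis, then fixed with formalin. Stained for microtubules with BODIPY-FL paclitaxel, actin with FITC-phalloidin, and DNA. Analysed by confocal microscopy for actin filamentation, microtubule structure and daughter-cell separation.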

[5] = Drug localization in lysosome of human HCT116 cells at 1 nM assessed as increase of fluorescence with acidity after 1 hr by spectrophotometric analysis; assay type: ADME, cell-based; settings: hct-116, 1 h, 0.001 µM
HeLa [6] = test: Inhibition of mitosis in human HeLa cells assessed as microtubule disassociation at 1 nM by BODIPY-FL paclitaxel staining; assay type: functional, cell-based; how it was run: as §2
N2a [7] = test: Inhibition of mitosis in mouse Neuro2a cells assessed as bleb formation at 1 nM after 6 to 12 hrs by time-lapse microscopy; assay type: functional, cell-based; how it was run: as §1
N2a [8] = test: Inhibition of mitosis in mouse Neuro2a cells assessed as actin hyperfilamentation at 1 nM by FITC-phalloidin staining; assay type: functional, cell-based; how it was run: as §2
HCT-116 [9] = test: Inhibition of mitosis in human HCT116 cells assessed as membrane scarring between daughter cells at 1 nM by confocal microscopy; assay type: functional, cell-based; how it was run: as §2
HeLa [10] = test: Inhibition of mitosis in human HeLa cells assessed as chromatin compactness at 1 nM after 6 to 12 hrs by time-lapse microscopy; assay type: functional, cell-based; how it was run: as §1
HeLa [11] = test: Inhibition of mitosis in human HeLa cells assessed as bleb formation at 1 nM after 6 to 12 hrs by time-lapse microscopy; assay type: functional, cell-based; how it was run: as §1
HCT-116 [12] = test: Inhibition of mitosis in human HCT116 cells assessed as hyperfilamentation of actin at 1 nM by FITC-phalloidin staining; assay type: functional, cell-based; how it was run: as §2
[13] = Drug localization in large vesicles of human HCT116 cells at 1 nM after 1 hr by confocal microscopy; assay type: ADME, cell-based; settings: hct-116, 1 h, 0.001 µM
N2a [14] = test: Inhibition of mitosis in mouse Neuro2a cells assessed as membrane scarring between daughter cells at 1 nM by confocal microscopy; assay type: functional, cell-based; how it was run: as §2
HeLa [15] = test: Cytostatic activity against human HeLa cells; assay type: functional, cell-based
[16] = Drug localization in nuclear envelope of human HCT116 cells at 1 nM after 1 hr by confocal microscopy; assay type: ADME, cell-based; settings: hct-116, 1 h, 0.001 µM
[17] = Drug localization in large vesicles of mouse Neuro2A cells at 1 nM after 1 hr by fluorescence microscopy; assay type: ADME, cell-based; settings: 0.001 µM
N2a [18] = test: Cytostatic activity against mouse Neuro2a cells; assay type: functional, cell-based
HeLa [19] = test: Inhibition of mitosis in human HeLa cells assessed as actin hyperfilamentation at 1 nM by FITC-phalloidin staining; assay type: functional, cell-based; how it was run: as §2
[20] = Drug localization in nuclear envelope of mouse Neuro2A cells at 1 nM after 1 hr by fluorescence microscopy; assay type: ADME, cell-based; settings: 0.001 µM
HCT-116 [21] = test: Inhibition of mitosis in human HCT116 cells assessed as microtubule disassociation at 1 nM by BODIPY-FL paclitaxel staining; assay type: functional, cell-based; how it was run: as §2
N2a [22] = test: Inhibition of mitosis in mouse Neuro2a cells assessed as microtubule disassociation at 1 nM by BODIPY-FL paclitaxel staining; assay type: functional, cell-based; how it was run: as §2
HCT-116 [23] = test: Inhibition of mitosis in human HCT116 cells assessed as bleb formation at 1 nM after 6 to 12 hrs by time-lapse microscopy; assay type: functional, cell-based; how it was run: as §1

IC50 (HCT-116 [1]): 0.54 nM
Activity [5]: Active
Activity [13]: Active
IC50 (HeLa [15]): 0.12 nM
Activity [16]: Active
Activity [17]: Active
IC50 (N2a [18]): 0.092 nM
Activity [20]: Active
Structure (SMILES): CC(=O)c1cc2c(cc1O)OC1=C(c3cc4cc(C(C)=O)c(O)cc4o3)CCC(c3cc4cc(C(C)=O)c(O)cc4o3)(c3cc4cc(C(C)=O)c(O)cc4o3)C12 (racemic)
Activity (N2a [2]): Active
Activity (HCT-116 [3]): Active
Activity (HeLa [4]): Active
Activity (HeLa [6]): Active
Activity (N2a [7]): Active
Activity (N2a [8]): Active
Activity (HCT-116 [9]): Active
Activity (HeLa [10]): Active
Activity (HeLa [11]): Active
Activity (HCT-116 [12]): Active
Activity (N2a [14]): Active
Activity (HeLa [19]): Active
Activity (HCT-116 [21]): Active
Activity (N2a [22]): Active
Activity (HCT-116 [23]): Active
